Laboratory results reported in PubChem BioAssay.
The source made the active and inactive calls.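 Rule for the calls, unless noted: active = viability at or below 10% of carrier control in both of two separate runs; inconclusive = viability at or below 10% in only one of the two runs; inactive = the rest.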

How the values were obtained:
[1] = Her2 expression decrease, cell viability multiplex – SKBR3 breast tumor cells, AlphaScreen, ATP viability, primary screen (AID 461;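 active = Her2 level under about 52% in both replicate screens, with viability over 70% of control, limit read from the data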;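 for Her2 level: lower value means less Her2 protein in the cells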;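 for viability: percent of carrier control wells set as 100% viability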); conditions: SKBR3 Her2 protein level, 18-24 h, measured here: SKBR3 viability, ATP luminescence, at 10 µM
[2] = molecular target: Receptor tyrosine-protein kinase erbB-2 (Homo sapiens) (UniProt P04626); experiment: as above; conditions: 18-24 h, at 10 µM, stronger effect = lower value
[3] = reduced viability of SK-BR-3 breast cancer cells – cell-based, 24 h, human, pilot screen (AID 572); conditions: SK-BR-3 viability, CellTiter-Glo luminescence, at 10 µM, stronger effect = lower value;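 note: compound exposure lasted between 18 and 24 h rather than exactly 24 h; 100% = carrier-treated control wells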
[4] = HUVEC growth inhibition – cell-based, human, primary screen (AID 575;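 active = viability at or below 30% in both replicate assays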;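 note: 100% = median of untreated cell wells with 0.1% DMSO on each plate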); conditions: HUVEC proliferation, CellTiter-Glo luminescence, 72 h; at 10 µM; stronger effect = lower value
Method in brief: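 Test system: primary human umbilical vein endothelial cells. Quantity: 1250 cells/well. Compound: single 10 µM dose, 0.1% DMSO, from 5x medium stock. Timing: 72 h treatment at 37 °C. Detection: ATP-based CellTiter-Glo luminescent read. Benchmarks: vehicle and MePR control wells. Format: 384-well plates coated with collagen.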

[5] = H69AR cell proliferation blockers – human, duplicate replicates, primary screen (AID 580;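 active = viability at or under a set limit in both replicates, limit being median viability minus 3 SD, cut at about 48% in these data, passing the limit was not always enough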;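 note: 100% = mean luminescence of untreated wells and 0% = no signal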); conditions: H69AR lung tumor cells viability, ATP luminescence, 72 h; at 10 µM; stronger effect = lower value
[6] = MRP1 drug-resistance reversers in H69AR cells – cell-based, doxorubicin co-treatment, pilot screen (AID 601;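 active = viability loss from added drug above about 55%, and viability with drug at most 40%, in both replicates, limit read from the data, passing the limit was not always enough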); conditions: CellTiter-Glo, 72 h, at 10 µM; for differential viability (reversal): stronger effect = higher value
[7] = yeast transport mutant growth inhibition pilot in 384-well plates, post-Golgi transport modulator project (AID 636; in the data active = inhibition above about 31%); conditions: absorbance 615 nm, about 18 h, stronger effect = higher value
[8] = growth suppression of yeast trafficking mutant, preliminary HTS, modulators of trafficking downstream of Golgi apparatus project, 1536-format plate, OD 615 nm (AID 637; in the data active = inhibition above about 30%); conditions: yeast transport mutant growth, absorbance 615 nm, 18 h; stronger effect = higher value
[9] = H69AR cells + 2 uM doxorubicin, measured here: viability with 2 uM doxorubicin, stronger effect = lower value
[10] = H69AR cells, compound alone cytotoxicity

Receptor tyrosine-protein kinase erbB-2 (Homo sapiens), sequence (P04626 whole entry, looked up): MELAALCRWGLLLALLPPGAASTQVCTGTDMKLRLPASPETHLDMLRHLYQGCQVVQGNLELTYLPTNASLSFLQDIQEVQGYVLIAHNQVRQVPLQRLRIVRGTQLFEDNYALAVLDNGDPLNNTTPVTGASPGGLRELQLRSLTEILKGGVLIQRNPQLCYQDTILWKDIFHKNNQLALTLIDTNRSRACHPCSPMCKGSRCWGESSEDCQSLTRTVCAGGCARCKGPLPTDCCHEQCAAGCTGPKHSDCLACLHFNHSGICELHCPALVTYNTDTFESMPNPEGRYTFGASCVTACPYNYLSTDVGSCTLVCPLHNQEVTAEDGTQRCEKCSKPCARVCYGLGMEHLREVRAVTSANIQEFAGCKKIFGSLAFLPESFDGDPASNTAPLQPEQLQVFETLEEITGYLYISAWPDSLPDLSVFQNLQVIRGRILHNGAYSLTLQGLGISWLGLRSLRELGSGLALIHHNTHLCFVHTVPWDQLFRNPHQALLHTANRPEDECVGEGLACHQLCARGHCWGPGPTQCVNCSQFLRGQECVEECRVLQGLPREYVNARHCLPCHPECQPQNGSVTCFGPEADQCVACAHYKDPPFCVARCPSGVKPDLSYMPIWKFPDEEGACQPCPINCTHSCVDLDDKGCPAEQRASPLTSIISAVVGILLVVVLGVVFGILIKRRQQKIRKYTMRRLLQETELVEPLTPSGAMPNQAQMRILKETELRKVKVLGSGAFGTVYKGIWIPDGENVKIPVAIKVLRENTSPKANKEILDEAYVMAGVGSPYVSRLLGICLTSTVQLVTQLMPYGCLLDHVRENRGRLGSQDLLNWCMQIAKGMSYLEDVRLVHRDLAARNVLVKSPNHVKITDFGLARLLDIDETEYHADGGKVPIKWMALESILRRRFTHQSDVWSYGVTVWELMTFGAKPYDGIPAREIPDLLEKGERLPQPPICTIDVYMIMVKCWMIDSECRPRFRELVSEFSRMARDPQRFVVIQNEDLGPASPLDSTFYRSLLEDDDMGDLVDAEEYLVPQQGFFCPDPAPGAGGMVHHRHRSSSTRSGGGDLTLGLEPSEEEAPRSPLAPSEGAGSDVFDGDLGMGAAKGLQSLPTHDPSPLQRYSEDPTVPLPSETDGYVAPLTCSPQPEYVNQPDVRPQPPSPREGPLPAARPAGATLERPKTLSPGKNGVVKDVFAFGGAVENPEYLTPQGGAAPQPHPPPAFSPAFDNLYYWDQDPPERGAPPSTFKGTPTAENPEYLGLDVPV

Structure (SMILES) | viability [1] [%] | Her2 level [2] | viability [3] | viability [4] | viability [5] | differential viability (reversal) ([6]; H69AR cells + 2 uM doxorubicin) | viability [6, 9] [%] | viability [6, 10] [%] | inhibition [7] | inhibition [8]
c1ccc(-c2noc(C3CCCCC3)n2)nc1 | 91 | 96.5% (inactive) | 91% (inactive) | 114% (inactive) | 102% (inactive) | 11.2% (inactive) | 90.4 | 102 | 0.82% (inactive) | -2.7% (inactive)
Cc1cc(C)cc(NC(=O)C2CCCN(S(=O)(=O)c3cnc[nH]3)C2)c1 (stereo not given) | 99 | 96% (inactive) | 99% (inactive) | 92.5% (inactive) | 88.6% (inactive) | -1.48% (inactive) | 90.1 | 88.6 | -4.27% (inactive) | 0.67% (inactive)
CCOC(=O)C1=C(C)NC(C)=C(C(=O)OCC)C1C(=O)OC1CCOC1=O (stereo not given) | 104 | 85% (inactive) | 104% (inactive) | 87.5% (inactive) | 93.8% (inactive) | 2.32% (inactive) | 91.4 | 93.8 | -5.27% (inactive) | 0.95% (inactive)
Cc1cc(C)nc(N2CCCC(C(=O)Nc3nc4ccc(S(C)(=O)=O)cc4s3)C2)n1 (stereo not given) | 80.5 | 90% (inactive) | 80.5% (inactive) | 79.5% (inactive) | 83.7% (inactive) | -9.45% (inactive) | 93.2 | 83.7 | 0% (inactive) | 10.8% (inactive)
O=C(C1CC1(c1ccccc1)c1ccccc1)N1CCOCC1 (stereo not given) | 112 | 106% (inactive) | 112% (inactive) | 99.3% (inactive) | 98.8% (inactive) | 11.4% (inactive) | 87.3 | 98.8 | -5.6% (inactive) | 1.45% (inactive)
CCSc1nnc(NC(=O)C2CCCN(S(=O)(=O)c3cnc[nH]3)C2)s1 (stereo not given) | 105 | 97.5% (inactive) | 105% (inactive) | 89.9% (inactive) | 91.3% (inactive) | 1.98% (inactive) | 89.4 | 91.3 | -2.27% (inactive) | 2.83% (inactive)
CCOC(=O)c1cc2c(=O)n3cccc(C)c3nc2n(CCc2ccccc2)c1=N | 82 | 72% (inactive) | 82% (inactive) | 75.9% (inactive) | 77.9% (inactive) | -1.89% (inactive) | 79.8 | 77.9 | -4.8% (inactive) | 5.9% (inactive)
O=C(CCCC(=O)N(CC(=O)NC1CCCCC1)Cc1ccc2c(c1)OCO2)Nc1ccccn1 | 102 | 97.5% (inactive) | 102% (inactive) | 101% (inactive) | 92.3% (inactive) | 10.4% (inactive) | 81.9 | 92.3 | -6.18% (inactive) | 0.32% (inactive)
C=CCOC(=O)C1=C(C)OC(N)=C(C#N)C1c1ccc2c(c1)OCO2 (stereo not given) | 107 | 90.5% (inactive) | 107% (inactive) | 98.2% (inactive) | 94.5% (inactive) | 7.53% (inactive) | 86.9 | 94.5 | -4.32% (inactive) | -4.44% (inactive)
O=C(CSc1nnc(Cc2cc(=O)[nH]c(=O)[nH]2)n1-c1ccccc1)NCC1CCCO1 (stereo not given) | 99 | 84.5% (inactive) | 99% (inactive) | 96.1% (inactive) | 98.4% (inactive) | 3.05% (inactive) | 95.4 | 98.4 | -6.8% (inactive) | -1.11% (inactive)
CCOc1ccccc1-c1nc(-c2ccc(NC(=O)Cc3ccccc3OC)cc2)no1 | 90.5 | 114% (inactive) | 90.5% (inactive) | 75.3% (inactive) | 88.6% (inactive) | 5.33% (inactive) | 83.3 | 88.6 | 0.93% (inactive) | -5.81% (inactive)
CCOC(=O)c1cc(C)sc1N1C(=O)C2C3C=CC(C3)C2C1=O (stereo not given) | 132 | 94.5% (inactive) | 132% (inactive) | 109% (inactive) | 98.7% (inactive) | 5.84% (inactive) | 92.8 | 98.7 | -7.67% (inactive) | -0.95% (inactive)
COC(=O)c1c(C)oc2ccc(NS(=O)(=O)c3cccs3)cc12 | 106 | 94.5% (inactive) | 106% (inactive) | 59% (inactive) | 78.9% (inactive) | -21.9% (inactive) | 101 | 78.9 | -1.32% (inactive) | 5.9% (inactive)
c1ccc(OCCCn2nnc(-c3cccnc3)n2)cc1 | 110 | 87.5% (inactive) | 110% (inactive) | 103% (inactive) | 108% (inactive) | 10.3% (inactive) | 97.3 | 108 | -3.68% (inactive) | -5.83% (inactive)
Cc1nnc(SCC(=O)Nc2cc(C(F)(F)F)ccc2N2CCOCC2)o1 | 93 | 99% (inactive) | 93% (inactive) | 93.8% (inactive) | 86.8% (inactive) | -2.25% (inactive) | 89 | 86.8 | -0.13% (inactive) | -1.83% (inactive)
CCCCn1nnc(NC(=O)c2cc3ccccc3o2)n1 | 107 | 88.5% (inactive) | 107% (inactive) | 119% (inactive) | 81.6% (inactive) | -8.71% (inactive) | 90.3 | 81.6 | 0.13% (inactive) | 8% (inactive)
CCOC(=O)C1CCN(C(=O)C2(NC(=O)Nc3ccccc3Cl)CCCCC2)CC1 | 133 | 98% (inactive) | 133% (inactive) | 105% (inactive) | 87.9% (inactive) | 7.69% (inactive) | 80.2 | 87.9 | -1.95% (inactive) | -1.11% (inactive)
Cc1ccc(CSC2=NCCN2C(=O)c2ccco2)cc1 | 95.5 | 98% (inactive) | 95.5% (inactive) | 92.8% (inactive) | 84.3% (inactive) | 2.8% (inactive) | 81.5 | 84.3 | -3.85% (inactive) | 3.83% (inactive)
O=C(O)c1cccc(S(=O)(=O)N2CCOCC2)c1 | 118 | 121% (inactive) | 118% (inactive) | 95% (inactive) | 98.9% (inactive) | 3.4% (inactive) | 95.5 | 98.9 | -1.37% (inactive) | 11.3% (inactive)
Cc1nnc2sc(-c3cccc(NC(=O)c4cccnc4)c3)nn12 | 87.5 | 104% (inactive) | 87.5% (inactive) | 90.2% (inactive) | 87.8% (inactive) | -8.91% (inactive) | 96.7 | 87.8 | -2.7% (inactive) | 36.7% (active)
O=C1c2ccccc2C(=O)N1CNc1ccccc1 | 96.5 | 93.5% (inactive) | 96.5% (inactive) | 108% (inactive) | 101% (inactive) | -17.7% (inactive) | 118 | 101 | -5.2% (inactive) | -1.15% (inactive)
CCN(CC)C(=O)C1CCCN(Cc2ccc(N(C)C)cc2)C1 (stereo not given) | 90.5 | 96.5% (inactive) | 90.5% (inactive) | 100% (inactive) | 89.5% (inactive) | -3.46% (inactive) | 93 | 89.5 | -1.82% (inactive) | -4.75% (inactive)
Cc1nnc(N2C(=O)c3oc4ccccc4c(=O)c3C2c2ccco2)s1 (stereo not given) | 93 | 99.5% (inactive) | 93% (inactive) | 115% (inactive) | 95.2% (inactive) | 9.59% (inactive) | 85.6 | 95.2 | -1.54% (inactive) | 0.83% (inactive)
CCN(CC)CCCN1C(=O)C(=O)/C(=C(/O)c2ccccc2)C1c1ccccn1 (stereo not given) | 96.5 | 100% (inactive) | 96.5% (inactive) | 111% (inactive) | 96% (inactive) | 6.26% (inactive) | 89.7 | 96 | -1.35% (inactive) | -4.92% (inactive)
CCOC(=O)N1CCN(c2c(NCCCOC(C)C)c(=O)c2=O)CC1 | 97.5 | 90% (inactive) | 97.5% (inactive) | 86.8% (inactive) | 97.5% (inactive) | 7.67% (inactive) | 89.8 | 97.5 | -3.47% (inactive) | -0.98% (inactive)
CC(=O)N1C(=O)N(C)C2C1N(C(C)=O)C(=O)N2C (stereo not given) | 125 | 104% (inactive) | 125% (inactive) | 92.4% (inactive) | 93.5% (inactive) | -1.64% (inactive) | 95.1 | 93.5 | -1.18% (inactive) | -6.45% (inactive)
Cc1ccc(-c2nc3ncccc3o2)cc1NC(=O)c1ccco1 | 97.5 | 76.5% (inactive) | 97.5% (inactive) | 100% (inactive) | 99.2% (inactive) | 7.96% (inactive) | 91.3 | 99.2 | -6.76% (inactive) | -2.62% (inactive)
COCCn1c(SCc2csc(-c3ccccc3)n2)nc2ccccc21 | 94 | 98.5% (inactive) | 94% (inactive) | 71.5% (inactive) | 88.5% (inactive) | -2.99% (inactive) | 91.5 | 88.5 | 1.3% (inactive) | -8.03% (inactive)
